Experimental data as given in ChEMBL document CHEMBL1811881, “Development of 3-substituted-androsterone derivatives as potent inhibitors of 17β-hydroxysteroid dehydrogenase type 3” (Bioorg Med Chem, 2011).

Legend:
Format in all cases: cell-based
[1] = target: T1, 17-beta-hydroxysteroid dehydrogenase type 3 (Homo sapiens) (UniProt P37058); assay: Inhibition of 17Beta-HSD3 expressed in homogenized HEK293 cells assessed as transformation of [14C]-4-androstene-3,17-dione into [14C]-testosterone in presence of NADPH at 0.01 uM
T1 sequence (whole entry): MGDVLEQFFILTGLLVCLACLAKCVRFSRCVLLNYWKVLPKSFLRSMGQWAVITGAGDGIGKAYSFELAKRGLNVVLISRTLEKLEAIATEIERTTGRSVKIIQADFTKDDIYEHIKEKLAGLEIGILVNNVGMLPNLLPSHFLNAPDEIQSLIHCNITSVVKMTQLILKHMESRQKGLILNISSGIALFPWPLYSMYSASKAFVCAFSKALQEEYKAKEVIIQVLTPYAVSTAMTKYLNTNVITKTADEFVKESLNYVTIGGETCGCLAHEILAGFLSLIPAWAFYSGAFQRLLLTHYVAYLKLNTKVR
How it was run: (§1)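 HEK-293 cells overexpressing 17β-HSD3 were briefly homogenized. The enzyme assay measured conversion of 50 nM [4-14C]-4-androstene-3,17-dione to [14C]-testosterone with NADPH in excess (5 mM). Inhibitor was dissolved in ethanol, and the ethanol-only control was used to derive % inhibition at each concentration. Error 10%.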

[2] = target: T1, 17-beta-hydroxysteroid dehydrogenase type 3 (Homo sapiens); assay: Inhibition of 17Beta-HSD3 expressed in intact HEK293 cells assessed as transformation of [14C]-4-androstene-3,17-dione into [14C]-testosterone in presence of NADPH at 0.1 uM after 1 hr incubation
How it was run: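 HEK-293 cells were grown in MEM with 10% FBS at 37 °C under 5% CO2, seeded at 200,000 cells/well, and transfected with 2 µg/well of a 17β-HSD3 expression plasmid. Intact cells then got 50 nM [4-14C]-4-androstene-3,17-dione plus inhibitor in ethanol (0.5% v/v) for 1 h. Radiolabelled steroids were extracted from the medium and quantified. Triplicate; % transformation was used to derive IC50.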

[3] = target: T1, 17-beta-hydroxysteroid dehydrogenase type 3 (Homo sapiens); assay: Inhibition of 17Beta-HSD3 expressed in homogenized HEK293 cells assessed as transformation of [14C]-4-androstene-3,17-dione into [14C]-testosterone in presence of NADPH at 0.1 uM; how it was run: as §1

Q: What does the source list for C[C@@H]1CN(C(=O)c2ccccc2)[C@@H](C)CN1C[C@@]1(O)CC[C@@]2(C)[C@@H](CC[C@@H]3[C@@H]2CC[C@]2(C)C(=O)CC[C@@H]32)C1?
A: inhibition [1]: 24%; inhibition [2]: 78%; inhibition [3]: 87%

Q: Which results are given for C[C@]12CC[C@@]3(C[C@@H]1CC[C@@H]1[C@@H]2CC[C@]2(C)C(=O)CC[C@@H]12)CN(Cc1cccc(C(F)(F)F)c1)C(=O)O3?
A: inhibition [1]: 16%; inhibition [2]: 36%; inhibition [3]: 80%

Q: How did the inhibition [1] turn out when C[C@@H]1CN(C(=O)C2CCCCC2)[C@@H](C)CN1C[C@@]1(O)CC[C@@]2(C)[C@@H](CC[C@@H]3[C@@H]2CC[C@]2(C)C(=O)CC[C@@H]32)C1 was run?
A: 24%

Q: What about the inhibition [2] of the same molecule?
A: 77%

Q: And the inhibition [3]?
A: 90%

Q: Which inhibition [1] does the source give for C[C@]12CC[C@@]3(C[C@@H]1CC[C@@H]1[C@@H]2CC[C@]2(C)C(=O)CC[C@@H]12)CN(Cc1cc(C(F)(F)F)cc(C(F)(F)F)c1)C(=O)O3 here?
A: 12%

Q: What about the inhibition [2] of the same molecule?
A: 35%

Q: What about the inhibition [3] of the same molecule?
A: 66%

Q: Which results are given for C[C@]12CC[C@](O)(CN3CCN(C(=O)c4ccc(C(F)(F)F)cc4)CC3)C[C@@H]1CC[C@@H]1[C@@H]2CC[C@]2(C)C(=O)CC[C@@H]12?
A: inhibition [1]: 22%; inhibition [2]: 56%; inhibition [3]: 84%

Q: C[C@@H]1CN(Cc2ccccc2C(F)(F)F)[C@@H](C)CN1C[C@@]1(O)CC[C@@]2(C)[C@@H](CC[C@@H]3[C@@H]2CC[C@]2(C)C(=O)CC[C@@H]32)C1 was tested. Which inhibition [1] did it give?
A: 22%

Q: What about the inhibition [2] of the same molecule?
A: 36%

Q: What about the inhibition [3] of the same molecule?
A: 85%

Q: Which results are given for C[C@@H]1CN(Cc2ccc(C(F)(F)F)cc2C(F)(F)F)[C@@H](C)CN1C[C@@]1(O)CC[C@@]2(C)[C@@H](CC[C@@H]3[C@@H]2CC[C@]2(C)C(=O)CC[C@@H]32)C1?
A: inhibition [1]: 15%; inhibition [2]: 21%; inhibition [3]: 71%

Q: With C[C@]12CC[C@@]3(C[C@@H]1CC[C@@H]1[C@@H]2CC[C@]2(C)C(=O)CC[C@@H]12)CN(Cc1ccc(C(F)(F)F)cc1)C(=O)O3 as the molecule, how does the inhibition [1] read?
A: 25%

Q: What about the inhibition [2] of the same molecule?
A: 43%

Q: And the inhibition [3]?
A: 80%

Q: With C[C@@H]1CN(C(=O)c2cccc(C(F)(F)F)c2)[C@@H](C)CN1C[C@@]1(O)CC[C@@]2(C)[C@@H](CC[C@@H]3[C@@H]2CC[C@]2(C)C(=O)CC[C@@H]32)C1 as the molecule, how does the inhibition [1] read?
A: 28%

Q: What about the inhibition [2] of the same molecule?
A: 70%

Q: What about the inhibition [3] of the same molecule?
A: 89%

Q: Which inhibition [1] does the source give for C[C@@H]1CN(S(=O)(=O)c2cccc(C(F)(F)F)c2)[C@@H](C)CN1C[C@@]1(O)CC[C@@]2(C)[C@@H](CC[C@@H]3[C@@H]2CC[C@]2(C)C(=O)CC[C@@H]32)C1 here?
A: 32%

Q: And the inhibition [2]?
A: 77%

Q: What about the inhibition [3] of the same molecule?
A: 91%

Q: Which results are given for C[C@]12CC[C@](O)(CN3CCN(Cc4ccc(C(F)(F)F)cc4C(F)(F)F)CC3)C[C@@H]1CC[C@@H]1[C@@H]2CC[C@]2(C)C(=O)CC[C@@H]12?
A: inhibition [1]: 22%; inhibition [2]: 16%; inhibition [3]: 75%

Q: C[C@]12CC[C@](O)(CN3CCN(C(=O)c4ccccc4)CC3)C[C@@H]1CC[C@@H]1[C@@H]2CC[C@]2(C)C(=O)CC[C@@H]12 was tested. Which inhibition [1] did it give?
A: 17%

Q: What about the inhibition [2] of the same molecule?
A: 50%

Q: And the inhibition [3]?
A: 76%

Q: Which inhibition [1] does the source give for C[C@]12CC[C@](O)(CN3CCN(Cc4ccccc4C(F)(F)F)CC3)C[C@@H]1CC[C@@H]1[C@@H]2CC[C@]2(C)C(=O)CC[C@@H]12 here?
A: 18%

Q: And the inhibition [2]?
A: 20%

Q: And the inhibition [3]?
A: 86%

Q: Which inhibition [1] does the source give for C[C@]12CC[C@@]3(C[C@@H]1CC[C@@H]1[C@@H]2CC[C@]2(C)C(=O)CC[C@@H]12)CN(Cc1ccc(C(F)(F)F)nc1)C(=O)O3 here?
A: 3%

Q: And the inhibition [2]?
A: 36%

Q: And the inhibition [3]?
A: 65%

Q: For C[C@@H]1CN(Cc2cc(C(F)(F)F)cc(C(F)(F)F)c2)[C@@H](C)CN1C[C@@]1(O)CC[C@@]2(C)[C@@H](CC[C@@H]3[C@@H]2CC[C@]2(C)C(=O)CC[C@@H]32)C1, which inhibition [1] is on record?
A: 25%

Q: And the inhibition [2]?
A: 16%

Q: What about the inhibition [3] of the same molecule?
A: 74%

Q: With C[C@]12CC[C@](O)(CN3CCN(Cc4ccc(C(F)(F)F)cc4)CC3)C[C@@H]1CC[C@@H]1[C@@H]2CC[C@]2(C)C(=O)CC[C@@H]12 as the molecule, how does the inhibition [1] read?
A: 14%

Q: And the inhibition [2]?
A: 33%

Q: What about the inhibition [3] of the same molecule?
A: 81%

Q: Which results are given for COc1cccc(CN2C[C@@H](C)N(C[C@@]3(O)CC[C@@]4(C)[C@@H](CC[C@@H]5[C@@H]4CC[C@]4(C)C(=O)CC[C@@H]54)C3)C[C@@H]2C)c1?
A: inhibition [1]: 19%; inhibition [2]: 50%; inhibition [3]: 87%

Q: For C[C@@H]1CN(Cc2ccc(C(F)(F)F)cc2)[C@@H](C)CN1C[C@@]1(O)CC[C@@]2(C)[C@@H](CC[C@@H]3[C@@H]2CC[C@]2(C)C(=O)CC[C@@H]32)C1, which inhibition [1] is on record?
A: 14%

Q: What about the inhibition [2] of the same molecule?
A: 36%

Q: What about the inhibition [3] of the same molecule?
A: 87%

Q: C[C@]12CC[C@](O)(CN3CCN(S(=O)(=O)c4ccc(C(F)(F)F)cc4)CC3)C[C@@H]1CC[C@@H]1[C@@H]2CC[C@]2(C)C(=O)CC[C@@H]12 was tested. Which inhibition [1] did it give?
A: 21%

Q: What about the inhibition [2] of the same molecule?
A: 34%

Q: What about the inhibition [3] of the same molecule?
A: 78%

Q: With C[C@@H]1CN(Cc2cc(C(F)(F)F)ccc2C(F)(F)F)[C@@H](C)CN1C[C@@]1(O)CC[C@@]2(C)[C@@H](CC[C@@H]3[C@@H]2CC[C@]2(C)C(=O)CC[C@@H]32)C1 as the molecule, how does the inhibition [1] read?
A: 16%

Q: And the inhibition [2]?
A: 23%

Q: And the inhibition [3]?
A: 71%

Q: How did the inhibition [1] turn out when C[C@]12CC[C@](O)(CN3CCN(C(=O)c4ccccc4C(F)(F)F)CC3)C[C@@H]1CC[C@@H]1[C@@H]2CC[C@]2(C)C(=O)CC[C@@H]12 was run?
A: 31%

Q: And the inhibition [2]?
A: 62%

Q: And the inhibition [3]?
A: 86%

Q: How did the inhibition [1] turn out when C[C@]12CC[C@](O)(CN3CCN(Cc4cccc(C(F)(F)F)c4)CC3)C[C@@H]1CC[C@@H]1[C@@H]2CC[C@]2(C)C(=O)CC[C@@H]12 was run?
A: 51%

Q: And the inhibition [2]?
A: 52%

Q: And the inhibition [3]?
A: 88%

Q: Which results are given for C[C@]12CC[C@](O)(CN3CCN(S(=O)(=O)c4ccccc4C(F)(F)F)CC3)C[C@@H]1CC[C@@H]1[C@@H]2CC[C@]2(C)C(=O)CC[C@@H]12?
A: inhibition [1]: 45%; inhibition [2]: 63%; inhibition [3]: 92%

Q: With C[C@]12CC[C@@]3(C[C@@H]1CC[C@@H]1[C@@H]2CC[C@]2(C)C(=O)CC[C@@H]12)CN(Cc1ccccc1C(F)(F)F)C(=O)O3 as the molecule, how does the inhibition [1] read?
A: 17%

Q: What about the inhibition [2] of the same molecule?
A: 35%

Q: And the inhibition [3]?
A: 81%

Q: With C[C@]12CC[C@](O)(CN3CCN(Cc4cc(C(F)(F)F)cc(C(F)(F)F)c4)CC3)C[C@@H]1CC[C@@H]1[C@@H]2CC[C@]2(C)C(=O)CC[C@@H]12 as the molecule, how does the inhibition [1] read?
A: 25%

Q: And the inhibition [2]?
A: 25%

Q: And the inhibition [3]?
A: 83%

Q: With C[C@]12CC[C@](O)(CN3CCN(Cc4cc(C(F)(F)F)ccc4C(F)(F)F)CC3)C[C@@H]1CC[C@@H]1[C@@H]2CC[C@]2(C)C(=O)CC[C@@H]12 as the molecule, how does the inhibition [1] read?
A: 18%

Q: And the inhibition [2]?
A: 12%

Q: What about the inhibition [3] of the same molecule?
A: 85%

Q: Which results are given for COc1cccc(CN2CCN(C[C@@]3(O)CC[C@@]4(C)[C@@H](CC[C@@H]5[C@@H]4CC[C@]4(C)C(=O)CC[C@@H]54)C3)CC2)c1?
A: inhibition [1]: 21%; inhibition [2]: 47%; inhibition [3]: 83%

Q: For C[C@@H]1CN(S(=O)(=O)c2ccc(C(F)(F)F)cc2)[C@@H](C)CN1C[C@@]1(O)CC[C@@]2(C)[C@@H](CC[C@@H]3[C@@H]2CC[C@]2(C)C(=O)CC[C@@H]32)C1, which inhibition [1] is on record?
A: 79%

Q: What about the inhibition [2] of the same molecule?
A: 47%

Q: And the inhibition [3]?
A: 92%

Q: What does the source list for C[C@]12CC[C@](O)(CN3CCN(C(=O)c4cccc(C(F)(F)F)c4)CC3)C[C@@H]1CC[C@@H]1[C@@H]2CC[C@]2(C)C(=O)CC[C@@H]12?
A: inhibition [1]: 10%; inhibition [2]: 91%; inhibition [3]: 92%

Q: How did the inhibition [1] turn out when C[C@@H]1CN(C(=O)c2ccc(C(F)(F)F)cc2)[C@@H](C)CN1C[C@@]1(O)CC[C@@]2(C)[C@@H](CC[C@@H]3[C@@H]2CC[C@]2(C)C(=O)CC[C@@H]32)C1 was run?
A: 17%

Q: And the inhibition [2]?
A: 61%

Q: And the inhibition [3]?
A: 91%
